Measured values gathered from unrelated publications.
Lines come from different studies, so protocols differ.
Target: MAP/microtubule affinity-regulating kinase 3 (MARK3, Homo sapiens, UniProt P27448)

Structure (SMILES) | test | conditions | remaining binding [%]
COc1cnc(Nc2cccc(S(N)(=O)=O)c2)nc1N1CCN(c2ccccc2)C(=O)C1 | binding, competition with immobilised ligand | 1 µM | 92
CN(C)C(=O)Cn1cc(-c2nc([C@@](C)(c3ccc(-c4cnc(N)nc4)cc3)C3CC3)no2)cn1 | cell-free assay, competition with immobilised ligand | 1 µM | 99
Cc1cnn2ncc(-c3ccnc(N(C)C)n3)c2c1 | binding | 1 µM | 82
O=C(Nc1ccc(Oc2ccc(F)cc2)cc1)N1CCc2ncccc2[C@H]1c1ccc(F)cc1 | cell-free assay, competition with immobilised ligand | 1 µM | 100
COc1ncc2cc3ccccc3nc2c1C#N | cell-free assay, competition with immobilised ligand | 5 µM | 100
Nc1ncc2c(n1)-c1c([nH]c3ccc(C#CC4CC4)cc13)CCCC2 | binding, competition with immobilised ligand | 1 µM | 97
O=C(NCc1ncc(C(F)(F)F)cc1Cl)c1ccc2c(c1)C1(CCS(=O)(=O)CC1)[C@H](C1CC1)N2S(=O)(=O)c1ccc(F)cc1 | cell-free assay, competition with immobilised ligand | 1 µM | 89
CN(CCCC(F)(F)F)c1nccc(-c2cnn3ncccc23)n1 | binding | 1 µM | 100
CCN1CCN(Cc2ccc(C(=O)Nc3ccc(C)c(Oc4ccc5c(c4)CC(=O)N5)c3)cc2C(F)(F)F)CC1 | binding, competition with immobilised ligand | 1 µM | 100
CN(C)c1nccc(-c2cnn3ncccc23)n1 | binding | 1 µM | 100
CC(C)(C)c1ccc(-c2nc(CBr)nn2-c2cccc(O)c2)cc1 | cell-free assay, competition with immobilised ligand | 10 µM | 85
C=CC(=O)N1CCC(C(=O)NCC(=O)N2CCN(c3nc(-c4cnc(N)nc4C(F)F)nc(N4CCOCC4)n3)CC2)CC1 | binding, competition with immobilised ligand | 1 µM | 65
O=C(NCCCN1CCOCC1)c1ccc(Nc2ncc(Cl)c(-c3ccc(Cl)s3)n2)cc1 | binding, competition with immobilised ligand | 1 µM | 100
COc1ccnn2ncc(-c3ccnc(N(C)C)n3)c12 | binding | 1 µM | 44
Cc1cnc(Nc2ccc(C(=O)N3CCC(N4CCCC4)CC3)cc2)nc1-c1cc2ccccc2s1 | binding, competition with immobilised ligand | 1 µM | 100
O=C(Nc1cccnn1)N1CCC(=Cc2cccc(Oc3ccc(C(F)(F)F)cn3)c2)CC1 | cell-free assay, competition with immobilised ligand | 1 µM | 89
